{
  "source": "ChEMBL document CHEMBL1914438",
  "about": "“Synthesis and biological activity of novel N-cycloalkyl-(cycloalkylaryl)-2-[(3-R-2-oxo-2H-[1,2,4]triazino[2,3-c]quinazoline-6-yl)thio]acetamides” (2011)",
  "assay_type_in_all_cases": "functional",
  "key": {"RPMI-8226": {"test_system": "RPMI-8226", "assay": "Growth inhibition of human RPMI8226 cells after 48 hrs by SRB assay", "conditions": "RPMI-8226, 48 h", "in_short": "(§1)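 NCI panel of about 60 human tumor lines, 48 h continuous exposure at five 10-fold dilutions from 10^-4 to 10^-8 M. SRB protein staining was read as absorbance at time zero, in untreated controls and at each concentration. GI50 is the concentration giving 50% lower net protein increase than controls. TGI is where Ti = Tz, and LC50 is 50% protein loss versus start.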"}, "MDA-MB-435": {"test_system": "MDA-MB-435", "assay": "Cytotoxicity against human MDA-MB-435 cells assessed as cell growth at 10^-5 M after 48 hrs by SRB assay", "conditions": "MDA-MB-435, 48 h, read-out: Activity", "in_short": "(§2)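 NCI 60-cell-line one-dose primary screen: cells inoculated and preincubated 24–48 h, then test agent added at a single 10^-5 M concentration for a further 48 h. Endpoint is sulforhodamine B protein staining read spectrophotometrically. Reported as percent growth relative to untreated control cells.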"}, "NCI-H522 [1]": {"test_system": "NCI-H522", "assay": "Cytotoxicity against human NCI-H522 cells assessed as cell growth at 10^-5 M after 48 hrs by SRB assay", "conditions": "NCI-H522, 48 h, read-out: Activity", "in_short": "(§3)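 NCI human tumor cell line panel from nine cancer types. Each line was inoculated and preincubated 24–48 h, then exposed to a single concentration (10^-5 M) for 48 h. Growth was read by sulforhodamine B protein staining, measured spectrophotometrically. Value reported as percent growth of treated cells relative to untreated controls.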"}, "OVCAR-3 [2]": {"test_system": "OVCAR-3", "assay": "Cytotoxicity against human OVCAR3 cells assessed as cell growth at 10^-5 M after 48 hrs by SRB assay", "conditions": "OVCAR-3, 48 h, read-out: Activity", "in_short": "as §3"}, "SNB-19": {"test_system": "SNB-19", "assay": "Growth inhibition of human SNB19 cells after 48 hrs by SRB assay", "conditions": "SNB-19, 48 h", "in_short": "(§4)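 NCI 60-cell-line human tumor panel. Cells were inoculated and preincubated for 24–48 h, then exposed continuously to compound for 48 h. Primary screen used a single 10^-5 M concentration. Growth was measured by sulforhodamine B protein staining, read spectrophotometrically, and reported as percent growth versus untreated controls. Selected compounds were also run at five 10-fold dilutions (10^-4 to 10^-8 M) to derive GI50 from time-zero-corrected absorbances.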"}, "Yamadazyma tenuis [3]": {"test_system": "Yamadazyma tenuis", "assay": "Antifungal activity against Candida tenuis assessed as zone of inhibition at 0.1 mg/mL after 48 to 72 hrs by stiff-plate agar-diffusion method", "conditions": "read-out: DIZ"}, "COLO 205": {"test_system": "COLO 205", "assay": "Cytotoxicity against human COLO205 cells assessed as cell growth at 10^-5 M after 48 hrs by SRB assay", "conditions": "COLO 205, 48 h, read-out: Activity", "in_short": "as §2"}, "SW-620": {"test_system": "SW-620", "assay": "Cytotoxicity against human SW620 cells assessed as cell growth at 10^-5 M after 48 hrs by SRB assay", "conditions": "SW-620, 48 h, read-out: Activity", "in_short": "as §3"}, "Yamadazyma tenuis [4]": {"test_system": "Yamadazyma tenuis", "assay": "Antifungal activity against Candida tenuis assessed as zone of inhibition at 0.5 mg/mL after 48 to 72 hrs by stiff-plate agar-diffusion method", "conditions": "read-out: DIZ"}, "Mycobacterium [5]": {"test_system": "Mycobacterium", "assay": "Antibacterial activity against Mycobacterium luteum assessed as zone of inhibition at 0.5 mg/mL after 24 hrs by stiff-plate agar-diffusion method", "conditions": "read-out: DIZ"}, "BT-549": {"test_system": "BT-549", "assay": "Cytotoxicity against human BT549 cells assessed as cell growth at 10^-5 M after 48 hrs by SRB assay", "conditions": "BT-549, 48 h, read-out: Activity", "in_short": "as §2"}, "M14": {"test_system": "M14", "assay": "Cytotoxicity against human M14 cells assessed as cell growth at 10^-5 M after 48 hrs by SRB assay", "conditions": "M14, 48 h, read-out: Activity", "in_short": "as §2"}, "HOP-62": {"test_system": "HOP-62", "assay": "Cytotoxicity against human HOP62 cells assessed as cell growth at 10^-5 M after 48 hrs by SRB assay", "conditions": "HOP-62, 48 h, read-out: Activity", "in_short": "as §2"}, "Staphylococcus aureus": {"test_system": "Staphylococcus aureus", "assay": "Antibacterial activity against Staphylococcus aureus assessed as zone of inhibition at 0.1 mg/mL after 24 hrs by stiff-plate agar-diffusion method", "conditions": "read-out: DIZ"}, "HOP-92": {"test_system": "HOP-92", "assay": "Cytotoxicity against human HOP92 cells assessed as cell growth at 10^-5 M after 48 hrs by SRB assay", "conditions": "HOP-92, 48 h, read-out: Activity", "in_short": "as §2"}, "EKVX [6]": {"test_system": "EKVX", "assay": "Growth inhibition of human EKVX cells after 48 hrs by SRB assay", "in_short": "as §1"}, "[7]": {"assay": "Cytotoxicity against human NCI60 cells assessed as cell growth at 10^-5 M after 48 hrs by SRB assay", "conditions": "NCI60, 48 h, read-out: Activity", "in_short": "as §3"}, "SF-295": {"test_system": "SF-295", "assay": "Growth inhibition of human SF295 cells after 48 hrs by SRB assay", "conditions": "SF-295, 48 h", "in_short": "as §4"}, "TK-10": {"test_system": "TK-10", "assay": "Cytotoxicity against human TK10 cells assessed as cell growth at 10^-5 M after 48 hrs by SRB assay", "conditions": "TK-10, 48 h, read-out: Activity", "in_short": "as §3"}, "EKVX [8]": {"test_system": "EKVX", "assay": "Cytotoxicity against human EKVX cells assessed as cell growth at 10^-5 M after 48 hrs by SRB assay", "conditions": "read-out: Activity", "in_short": "as §2"}, "[9]": {"test_system": "Photobacterium leiognathi", "assay": "Antibacterial activity against Photobacterium leiognathi Sh1 assessed as inhibition of bacterial luminescence at 0.25 mg/mL after 10 mins by bioluminometry-based chronic action test", "set-up": "scale not given: the % may be the effect or the level left", "conditions": "in the assay text read “after 16 to 18 hrs” for “after 10 mins”", "in_short": "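Chronic (growth plus luminescence) test with P. leiognathi Sh1 at 10^5 cells/mL in chloride solution, compounds added in DMSO. After 10 min at 25 °C, growth medium added at 1:50 and the mix incubated 16–18 h at 30 °C. Luminescence then measured by bioluminometer as % of untreated control. Tetracycline reference.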"}, "DU-145": {"test_system": "DU-145", "assay": "Cytotoxicity against human DU145 cells assessed as cell growth at 10^-5 M after 48 hrs by SRB assay", "conditions": "DU-145, 48 h, read-out: Activity", "in_short": "as §2"}, "NCI-H522 [10]": {"test_system": "NCI-H522", "assay": "Growth inhibition of human NCI-H522 cells after 48 hrs by SRB assay", "conditions": "NCI-H522, 48 h", "in_short": "as §1"}, "Mycobacterium [11]": {"test_system": "Mycobacterium", "assay": "Antibacterial activity against Mycobacterium luteum assessed as zone of inhibition at 0.1 mg/mL after 24 hrs by stiff-plate agar-diffusion method", "conditions": "read-out: DIZ"}, "OVCAR-3 [12]": {"test_system": "OVCAR-3", "assay": "Growth inhibition of human OVCAR3 cells after 48 hrs by SRB assay", "conditions": "OVCAR-3, 48 h", "in_short": "as §1"}, "Malme-3M": {"test_system": "Malme-3M", "assay": "Growth inhibition of human MALME-3M cells after 48 hrs by SRB assay", "in_short": "as §1"}, "Aspergillus niger": {"test_system": "Aspergillus niger", "assay": "Antifungal activity against Aspergillus niger assessed as zone of inhibition at 0.1 mg/mL after 48 to 72 hrs by stiff-plate agar-diffusion method", "conditions": "read-out: DIZ"}, "A549": {"test_system": "A549", "assay": "Cytotoxicity against human A549 cells assessed as cell growth at 10^-5 M after 48 hrs by SRB assay", "conditions": "A549, 48 h, read-out: Activity", "in_short": "as §2"}, "[13]": {"conditions": "read-out: pLC50 (the source's name) (converted)"}},
  "data": [
    {"smiles": "CCC1C2CCC(C2)C1NC(=O)CSc1nc2ccccc2c2nc(=O)c(-c3ccc(OC)cc3)nn12", "note": "(configuration not stated)", "values": [
      {"measurement": "GI50", "setting": "RPMI-8226", "result": 2.95, "unit": "µM"},
      {"measurement": "CC50", "setting": "RPMI-8226; [13]", "result": "> 50.1", "unit": "µM"},
      {"measurement": "TGI", "setting": "RPMI-8226; read-out: pTGI (converted)", "result": 38, "unit": "µM"},
      {"measurement": "growth at 10 µM", "setting": "MDA-MB-435", "result": 58.6, "unit": "%"},
      {"measurement": "growth at 10 µM", "setting": "NCI-H522 [1]", "result": -49.9, "unit": "%"},
      {"measurement": "growth at 10 µM", "setting": "OVCAR-3 [2]", "result": -69.7, "unit": "%"},
      {"measurement": "GI50", "setting": "SNB-19", "result": 3.47, "unit": "µM"},
      {"measurement": "CC50", "setting": "SNB-19; [13]", "result": "> 50.1", "unit": "µM"},
      {"measurement": "TGI", "setting": "SNB-19; read-out: pTGI (converted)", "result": 22.4, "unit": "µM"},
      {"measurement": "zone of inhibition at 100 µg/mL", "setting": "Yamadazyma tenuis [3]", "result": 0, "unit": "mm"},
      {"measurement": "growth at 10 µM", "setting": "COLO 205", "result": 28.6, "unit": "%"},
      {"measurement": "growth at 10 µM", "setting": "SW-620", "result": 45.9, "unit": "%"},
      {"measurement": "zone of inhibition at 500 µg/mL", "setting": "Yamadazyma tenuis [4]", "result": 0, "unit": "mm"},
      {"measurement": "zone of inhibition at 500 µg/mL", "setting": "Mycobacterium [5]", "result": 0, "unit": "mm"},
      {"measurement": "growth at 10 µM", "setting": "BT-549", "result": 90.9, "unit": "%"},
      {"measurement": "growth at 10 µM", "setting": "M14", "result": 44.2, "unit": "%"},
      {"measurement": "growth at 10 µM", "setting": "HOP-62", "result": -19.5, "unit": "%"},
      {"measurement": "zone of inhibition at 100 µg/mL", "setting": "Staphylococcus aureus", "result": 0, "unit": "mm"},
      {"measurement": "growth at 10 µM", "setting": "HOP-92", "result": 57, "unit": "%"},
      {"measurement": "GI50", "setting": "EKVX [6]", "result": 1.95, "unit": "µM"},
      {"measurement": "CC50", "setting": "EKVX [6]; [13]", "result": "> 50.1", "unit": "µM"},
      {"measurement": "TGI", "setting": "EKVX [6]; read-out: pTGI", "result": "> 50.1", "unit": "µM"},
      {"measurement": "growth at 10 µM", "setting": "[7]", "result": 73.7, "unit": "%"},
      {"measurement": "GI50", "setting": "SF-295", "result": 3.47, "unit": "µM"},
      {"measurement": "CC50", "setting": "SF-295; [13]", "result": "> 50.1", "unit": "µM"},
      {"measurement": "TGI", "setting": "SF-295; read-out: pTGI (converted)", "result": 21.9, "unit": "µM"},
      {"measurement": "growth at 10 µM", "setting": "TK-10", "result": 13.8, "unit": "%"},
      {"measurement": "growth at 10 µM", "setting": "EKVX [8]", "result": 25.6, "unit": "%"},
      {"measurement": "Activity", "setting": "[9]", "result": 80, "unit": "%"},
      {"measurement": "growth at 10 µM", "setting": "DU-145", "result": -32, "unit": "%"},
      {"measurement": "GI50", "setting": "NCI-H522 [10]", "result": 1.35, "unit": "µM"},
      {"measurement": "CC50", "setting": "NCI-H522 [10]; [13]", "result": 38.9, "unit": "µM"},
      {"measurement": "TGI", "setting": "NCI-H522 [10]; read-out: pTGI (converted)", "result": 7.94, "unit": "µM"},
      {"measurement": "zone of inhibition at 100 µg/mL", "setting": "Mycobacterium [11]", "result": 0, "unit": "mm"},
      {"measurement": "GI50", "setting": "OVCAR-3 [12]", "result": 1.48, "unit": "µM"},
      {"measurement": "CC50", "setting": "OVCAR-3 [12]; [13]", "result": 28.2, "unit": "µM"},
      {"measurement": "TGI", "setting": "OVCAR-3 [12]; read-out: pTGI (converted)", "result": 5.62, "unit": "µM"},
      {"measurement": "GI50", "setting": "Malme-3M", "result": 3.89, "unit": "µM"},
      {"measurement": "CC50", "setting": "Malme-3M; [13]", "result": "> 50.1", "unit": "µM"},
      {"measurement": "TGI", "setting": "Malme-3M; read-out: pTGI (converted)", "result": 24.5, "unit": "µM"},
      {"measurement": "zone of inhibition at 100 µg/mL", "setting": "Aspergillus niger", "result": 0, "unit": "mm"},
      {"measurement": "growth at 10 µM", "setting": "A549", "result": 50.4, "unit": "%"}
    ]}
  ]
}
